Experimental findings from ChEMBL document CHEMBL1157166, “Synthesis, antimalarial activity, structure-activity relationship analysis of thieno-[3,2-b]benzothiazine S,S-dioxide analogs” (2008) are described below.

The inhibition is the share of the control response that was lost under treatment.

Holding throughout (format): functional
The subject of experiment [1] is Plasmodium berghei. Kind of experiment: Antiparasitic activity as survival days against chloroquine-sensitive Plasmodium berghei ANKA infected NIH mice (Mus musculus) at 20 mg/kg intraperitoneal dose. In a few lines:
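NIH mice (18–22 g) infected ip with 1 × 10⁷ P. berghei parasites; dosing started 2 h post-infection. Compound dissolved in DMSO (0.1 M stock), diluted in 2% Saline–Tween 20, given ip at 20 mg/kg once daily for 4 days. Chloroquine 25 mg/kg as positive control; saline-treated mice as untreated controls. Survival time after infection recorded versus control mice.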

Experiment [2] concerns Plasmodium berghei. Kind of experiment: Antiparasitic activity as reduced parasitaemia against chloroquine-sensitive Plasmodium berghei ANKA infected NIH mice (Mus musculus) at 20 mg/kg intraperitoneal dose at day 4. Further details: scale not given: the % may be the effect or the level left. The procedure, abridged:
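Four-day suppressive test in NIH mice (18–22 g) infected ip with 1 × 10⁷ P. berghei. Dosing began 2 h post-infection: 20 mg/kg ip once daily for 4 days, from a 0.1 M DMSO stock diluted in 2% saline–Tween 20. Chloroquine at 25 mg/kg was the positive control. Day-4 parasitemia was read from Giemsa smears as a percentage versus saline-treated controls.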

In experiment [3] the target is T1, Histidine-rich protein PFHRP-II (Plasmodium falciparum) (UniProt P05227).
T1 sequence (whole entry): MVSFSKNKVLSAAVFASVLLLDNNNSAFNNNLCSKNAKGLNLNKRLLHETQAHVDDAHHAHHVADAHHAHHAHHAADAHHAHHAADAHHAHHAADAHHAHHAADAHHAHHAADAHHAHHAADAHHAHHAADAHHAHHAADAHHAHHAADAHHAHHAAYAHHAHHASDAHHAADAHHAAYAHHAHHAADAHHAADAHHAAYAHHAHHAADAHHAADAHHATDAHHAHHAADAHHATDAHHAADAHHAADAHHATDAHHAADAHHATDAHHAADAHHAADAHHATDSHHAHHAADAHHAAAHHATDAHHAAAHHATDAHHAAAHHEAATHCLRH
Kind of experiment: Inhibition of beta-hematin formation using synthetic hemin chloride. The arrangement: concentration or dose not given beside the values. As to conditions: concentration not given here. The procedure, abridged:
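Hemin chloride (4 mM in DMSO) was mixed in triplicate with compound in DMSO (50–5 mM as added); water or DMSO served as controls. Acetate buffer (0.2 M, pH 4.4) was added, then incubated at 37 °C for 48 h and centrifuged. The pellet was washed with DMSO, dissolved in 0.2 N NaOH and diluted 1:2 in 0.1 N NaOH. A405 was read and expressed as % inhibition of β-hematin formation.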

Experiment [4] has as its system Plasmodium berghei. Kind of experiment: Antiparasitic activity against Plasmodium berghei ANKA infected BALB/c mice (Mus musculus) after 18 hrs as reduced hemoglobin proteolysis. In a few lines:
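Parasite extract: blood from P. berghei ANKA-infected mice (30–70% parasitemia); erythrocytes washed and lysed, then freed parasites freeze–thawed three times. Native mouse hemoglobin was incubated with extract, GSH and 0.2 M acetate buffer pH 5.4, with compound in DMSO, at 37 °C for 18 h. Leupeptin, pepstatin and chloroquine were references. Digestion was judged visually from the 14.4 kDa globin band on SDS–PAGE.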

In experiment [1], `CCOC(=O)c1sc2c(c1N)S(=O)(=O)c1ccc(Cl)cc1N2c1ccccc1C` yielded a Survival of 15.5 days. Also, the Activity in experiment [2] was found to be 8.7%. In addition, the inhibition in experiment [3] is less than 5%. Also, the “inhibition (INH)” value in experiment [4] was found to be 74.36%.
The compound `CCOC(=O)c1sc2c(c1N)S(=O)(=O)c1cc(Cl)ccc1N2c1cccc(OC)c1` came in with an inhibition in experiment [3] of less than 5%. For the same compound, the “inhibition (INH)” value in experiment [4] is on record as 0%.
For the compound `CC(=O)N[C@@H](CC(C)C)C(=O)N[C@@H](CC(C)C)C(=O)N[C@H](C=O)CCCNC(=N)N` [LEUPEPTIN], in experiment [4], the “inhibition (INH)” value was 89.06%.
In experiment [3], `CCOC(=O)c1sc2c(c1N)S(=O)(=O)c1cc(Cl)ccc1N2c1ccc(Cl)c(Cl)c1` had an inhibition of less than 5%. Also, the “inhibition (INH)” value in experiment [4] is 0%.
The matching figures for `CCOC(=O)c1sc2c(c1N)S(=O)(=O)c1cc(Cl)ccc1N2c1cc(C)ccc1C`: less than 5% and 0%.
The like results for `CCOC(=O)c1sc2c(c1N)S(=O)(=O)c1ccc(Cl)cc1N2c1cccc(Cl)c1` were, in that order, less than 5% and 0%.
Take `CCOC(=O)c1sc2c(c1N)S(=O)(=O)c1ccc(Cl)cc1N2c1ccc(Cl)cc1`: the inhibition in experiment [3] was less than 5%. Moreover, the “inhibition (INH)” value in experiment [4] was found to be 0%.
Take `CC(C)CC(=O)N[C@H](C(=O)N[C@H](C(=O)N[C@@H](CC(C)C)[C@@H](O)CC(=O)N[C@@H](C)C(=O)N[C@@H](CC(C)C)[C@@H](O)CC(=O)O)C(C)C)C(C)C` [PEPSTATIN]: the “inhibition (INH)” value in experiment [4] is 92.94%.
`CCOC(=O)c1sc2c(c1N)S(=O)(=O)c1cc(Cl)ccc1N2c1ccc(C)cc1` displayed an inhibition in experiment [3] of less than 5%. Also, the “inhibition (INH)” value in experiment [4] worked out at 0%.
The like results for `CCOC(=O)c1sc2c(c1N)S(=O)(=O)c1cc(Cl)ccc1N2c1ccc(OC)cc1` were, in that order, less than 5% and 0%.
`CCOC(=O)c1sc2c(c1N)S(=O)(=O)c1cc(Cl)ccc1N2c1ccccc1`: in experiment [3], the inhibition is less than 5%. Also, in experiment [4], the “inhibition (INH)” value worked out at 0%.
Take `CCOC(=O)c1sc2c(c1N)S(=O)(=O)c1ccc(Cl)cc1N2c1cc(C)ccc1C`: the Survival in experiment [1] was 11.42 days. The compound further came in with an Activity in experiment [2] of 9.4%. Further, in experiment [3], the inhibition is less than 5%. Further, in experiment [4], the “inhibition (INH)” value worked out at 76.81%.
With `CCOC(=O)c1sc2c(c1N)S(=O)(=O)c1ccc(Cl)cc1N2c1ccc(Cl)c(Cl)c1`, the inhibition in experiment [3] is less than 5%. Moreover, in experiment [4], the “inhibition (INH)” value is less than 5%.
In experiment [3], `CCOC(=O)c1sc2c(c1N)S(=O)(=O)c1cc(Cl)ccc1N2c1cccc(Cl)c1` yielded an inhibition of less than 5%. In addition, in experiment [4], the “inhibition (INH)” value came out at 0%.
In turn, `CCN(CC)CCCC(C)Nc1ccnc2cc(Cl)ccc12` (stereo not drawn) [CHLOROQUINE] registered a Survival in experiment [1] of 30 days. The compound also gave an Activity in experiment [2] of 1.31%. In experiment [4], the “inhibition (INH)” value worked out at 24.12%.
Turning to `CCOC(=O)c1sc2c(c1N)S(=O)(=O)c1cc(Cl)ccc1N2c1ccccc1C`, the inhibition in experiment [3] is less than 5%. In addition, in experiment [4], the “inhibition (INH)” value came to 0%.
In experiment [1], `CCOC(=O)c1sc2c(c1N)S(=O)(=O)c1ccc(Cl)cc1N2c1cccc(OC)c1` displayed a Survival of 12.16 days. This compound had an Activity in experiment [2] of 11.6%. The compound also displayed an inhibition in experiment [3] of less than 5%. Besides, the “inhibition (INH)” value in experiment [4] is given as 55.96%.
The like results for `CCOC(=O)c1sc2c(c1N)S(=O)(=O)c1ccc(Cl)cc1N2c1ccc(C)cc1` were, in that order, 10.8 days, 15.7%, less than 5% and 64.98%.
In experiment [1], `CCOC(=O)c1sc2c(c1N)S(=O)(=O)c1ccc(Cl)cc1N2c1ccccc1` returned a Survival of 13 days. Moreover, the Activity in experiment [2] amounted to 9.75%. For the same compound, the inhibition in experiment [3] was less than 5%. Also, the “inhibition (INH)” value in experiment [4] is 78.17%.
In experiment [1], `CCOC(=O)c1sc2c(c1N)S(=O)(=O)c1ccc(Cl)cc1N2c1ccc(OC)cc1` showed a Survival of 11.6 days. The compound further came in with an Activity in experiment [2] of 11.21%. This compound showed an inhibition in experiment [3] of less than 5%. Further, in experiment [4], the “inhibition (INH)” value is on record as 37.01%.
In experiment [3], `CCOC(=O)c1sc2c(c1N)S(=O)(=O)c1cc(Cl)ccc1N2c1ccc(Cl)cc1` had an inhibition of less than 5%. In addition, the “inhibition (INH)” value in experiment [4] is recorded as 0%.
